Results from different studies.
Protocols differ between the studies behind these lines.
BTK: Tyrosine-protein kinase BTK (BTK, Homo sapiens, UniProt Q06187)

Compound | target | test | test system | setting | measurement | result
COc1cc(Nc2cnc(C#N)c(O[C@H](C)CN(C)C)n2)ncc1-c1cnn(C)c1 | Serine/threonine-protein kinase tousled-like 1 (TLK1, Homo sapiens, UniProt Q9UKI8) | enzyme activity, inhibitor, radiometric |  | 1 µM | remaining activity | 95%
COc1ccc(F)cc1C(=O)NCc1ccc(-c2nn([C@@H](C)C(F)(F)F)c(N)c2C(N)=O)cc1 | BTK | binding, SPR |  |  | koff | 7.9e-05 s⁻¹
Cc1cc(NC(=O)c2cccc3cc(-c4cccc5[nH]nc(N)c45)ccc23)ccc1F | Mast/stem cell growth factor receptor Kit (KIT, Homo sapiens, UniProt P10721, D816H) | enzyme activity, inhibitor |  | 0.1 µM | activity vs control | 37%
Cc1ccc(C(=O)NCc2ccsc2)cc1C#Cc1cn(C(C)C)c2ncnc(N)c12 | Mast/stem cell growth factor receptor Kit (KIT, Homo sapiens, UniProt P10721) | enzyme activity, inhibitor |  | 1 µM | activity vs control | -1%
Nc1ncnc2occ(-c3ccc(NC(=O)Nc4cc(C(F)(F)F)ccc4F)cc3)c12 | Cyclin-dependent kinase 11A (CDK11A, Homo sapiens, UniProt Q9UQ88) | cell-free assay |  | 20 µM | remaining signal | 0.3%
COc1cccc(OC)c1-c1cc(C(=O)N[C@@H](CC(C)C)C(=O)O)nn1-c1ccnc2cc(Cl)ccc12 | Neurotensin receptor type 1 (NTSR1, Homo sapiens, UniProt P30989) | calcium signal, agonist | CHO |  | Emax | 63%
C=CC(=O)N1CCC[C@@H]1Cn1nc(-c2ccc(Oc3ccccc3)cc2F)c2c(N)ncnc21 | BTK | enzyme activity, inhibitor |  |  | KI (inactivation) | 1.8 nM
Cc1ccc(C(=O)Nc2ccc(CN3CCN(C)CC3)c(C(F)(F)F)c2)cc1C#Cc1cnc2cccnn12 | Mitogen-activated protein kinase kinase kinase 19 (MAP3K19, Homo sapiens, UniProt Q56UN5) | enzyme activity, inhibitor |  | 23.5 nM | remaining activity | 54%
CC(C)C[C@H](NC(=O)[C@H](CC(C)C)NC(=O)CNC(=O)[C@H](C)NC(=O)[C@H](C)NC(=O)[C@H](CCCNC(=N)N)NC(=O)CNC(=O)CCCCNC(=O)CCCCNC(=O)CCCCNC(=O)[C@H](CCCCN)NC(=O)[C@H](Cc1ccc(O)cc1)NC(=O)CCc1c[nH]c2ccccc12)C(N)=O | Neuropeptides B/W receptor type 1 (NPBWR1, Homo sapiens, UniProt P48145) | cAMP, agonist, TR-FRET |  |  | Emax | 94%
CC(C)(C=C(C#N)C(=O)N1CCC[C@H]1Cn1nc(-c2ccc(Oc3ccccc3)cc2F)c2c(N)ncnc21)N1CCOCC1 | BTK | enzyme activity, inhibitor |  |  | kinact/KI | 400000 M⁻¹ s⁻¹
